The results in this text go back to the RNAGym collection of RNA variant scans (doi:10.1126/science.aae0568).

The chains are these.
B1: tRNA (parent)
chain: GUUCCGUUGGCGUAAUGGUAACGCGUCUCCCUCCUAAGGAGAAGACUGCGGGUUCGAGUCCCGUACGGAACG

This sample holds only a part of the variants without activity. Where only a bound is given, the exact number is not on record here.

Variants of B1 are the subject of the data set. Description: yeast fitness relative to wild type (ratio to wild type); higher = fitter; tRNA-Arg(CCU), competitive growth, 37 C, YPD. The procedure, abridged:
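Genotype frequency changes were the basis for Darwinian fitness relative to wild type. The frequencies came from 100-nucleotide paired-end sequencing of gene amplicons from the start population and each end population of pooled yeast strains with tRNA-Arg(CCU) gene variants at the native locus. Competition ran in YPD at 37°C for 24 hours in six replicates, genotypes needed ≥ 100 starting reads, and estimates < 0.5 were set to 0.5.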
C46U C55U A69U: the yeast fitness was determined as 0.76.

Turning to C46U G50A C66U, the yeast fitness was determined as 0.792.

As to C46G G63A A65U, the yeast fitness stood at 0.721.

As to A45U U64G, the yeast fitness stood at 0.721.

Take G44C C62G G68A: the yeast fitness was at most 0.5.

Regarding A45G G56A U59A, the yeast fitness was at most 0.5.

A45C C49A: the yeast fitness turned out to be 0.603.

A45C C49G: the yeast fitness stood at 0.721.

Consider A45C C49U, for which the yeast fitness amounted to 0.978.

As for A45U A57G G67A, the yeast fitness turned out to be 0.598.

As to A45C G63C, the yeast fitness was found to be 0.589.

With C46U G58C, the yeast fitness is 0.825.

For C46U G58A, the yeast fitness came out at 0.985.

For the variant C46U C55A C66U, the yeast fitness turned out to be 0.555.

Turning to C46U G51C, the yeast fitness turned out to be 0.571.

With C46A G68C A69G, the yeast fitness is at most 0.5.

With C46A G56A A70G, the yeast fitness is 1.01.

Consider A45C G58C A69C, for which the yeast fitness was 0.651.

Consider A45G U47A, for which the yeast fitness was determined as 0.91.

Consider A45U U54A C55G, for which the yeast fitness was at most 0.5.

Take G44C G48A G51A: the yeast fitness was 0.985.

On to A45U C49G C55G G67C, for which the yeast fitness came out at 0.532.

For A45C C55U G68C, the yeast fitness came to 0.626.

For C46G G56A, the yeast fitness was 1.03.

On to C46G C62G G67U, for which the yeast fitness turned out to be 0.542.

Consider A45U U53G, for which the yeast fitness was at most 0.5.

Regarding A45U U53A, the yeast fitness turned out to be 0.723.

Consider C46U G51C C66G, for which the yeast fitness was at most 0.5.

With C46G C49U A69U, the yeast fitness was determined as 1.04.

On to C46U G63A, for which the yeast fitness was 0.769.

C46A A69U: the yeast fitness amounted to 1.1.

For C46A A69C, the yeast fitness turned out to be 0.839.

C46A A69G: the yeast fitness was determined as 0.932.

On to A45U C46G, for which the yeast fitness was determined as 0.739.

As to A45G A57G G63A, the yeast fitness is at most 0.5.

Regarding G44U A45U G63C, the yeast fitness is at most 0.5.

A45G C49G: the yeast fitness came out at 0.712.

A45G C49U: the yeast fitness was 0.941.

For the variant A45C G50A G63C, the yeast fitness is 0.578.

For A45U A70G, the yeast fitness was 1.09.

In the case of A45U A70U, the yeast fitness is 0.925.

In the case of A45C G48C, the yeast fitness came out at 0.833.

In the case of C46G G48A G58C, the yeast fitness worked out at 1.15.

For A45C C62G A65C, the yeast fitness is 0.554.

Consider A45G A57G, for which the yeast fitness came to 0.943.

As for C46G G52A C62U, the yeast fitness was found to be 0.639.

As for C46U C55A G56C, the yeast fitness was found to be 0.561.

Consider C46A A57U, for which the yeast fitness amounted to 0.792.

In the case of C46A A57C, the yeast fitness amounted to 0.57.

For the variant C46A A57G, the yeast fitness is 0.964.

As to A45C C46U C55U C62U, the yeast fitness is at most 0.5.

With A45C C46A C49G, the yeast fitness stood at 0.722.

For A45U A65G G67U A69G, the yeast fitness is at most 0.5.

In the case of C46U A65C C66U, the yeast fitness stood at 0.721.

On to A45U C49U, for which the yeast fitness was 1.07.

Consider C46G G52A, for which the yeast fitness was found to be 0.843.

As to C46G G52C, the yeast fitness is 0.585.

In the case of C46U C55U C61G, the yeast fitness was at most 0.5.

For the variant C46A G52A G63C, the yeast fitness is 0.555.

Take G44C G50A G67C: the yeast fitness is 0.604.

G44U A45C G50C: the yeast fitness was at most 0.5.

As to A45U U54C C66G G67C, the yeast fitness was at most 0.5.

C46U C49A: the yeast fitness was determined as 0.858.

Consider C46U C49U, for which the yeast fitness worked out at 0.98.

Turning to A45C A57G A70C, the yeast fitness was 0.764.

Turning to A45C G68U, the yeast fitness came out at 0.739.

In the case of A45C G68A, the yeast fitness came to 0.838.

On to A45C C49U A70C, for which the yeast fitness is 0.813.

Regarding A45U C46G C60A, the yeast fitness was 0.557.

For the variant C46A G52A G58C, the yeast fitness amounted to 0.742.

As to C46G C61A A65C, the yeast fitness was at most 0.5.

With A45G G48A, the yeast fitness stood at 1.1.

For the variant A45U G50C, the yeast fitness worked out at 0.728.

As to A45U G50A G68C A69U, the yeast fitness was at most 0.5.

For A45C A69G, the yeast fitness was 1.06.

As to A45C A69C, the yeast fitness came to 0.744.

Turning to A45C U53C C66U, the yeast fitness is at most 0.5.

Turning to A45U A57C, the yeast fitness was found to be 0.617.

As to A45U U54A, the yeast fitness worked out at 0.702.

Regarding C46G U54C, the yeast fitness came to 0.697.

For A45C C55U A69U, the yeast fitness was found to be 0.753.

In the case of C46G C49U G68C, the yeast fitness was found to be 0.653.

For the variant G44C G52C C66G, the yeast fitness is at most 0.5.

In the case of C46G C61U, the yeast fitness came to 1.05.

For the variant C46G C61A, the yeast fitness is 0.678.

Take C46G G50C: the yeast fitness is 0.949.

On to C46G G50A, for which the yeast fitness came to 1.04.

For A45C C49A U54C, the yeast fitness was at most 0.5.

Take C46A C61G A69G: the yeast fitness came to 0.551.

Regarding C46A C61G A69C, the yeast fitness is 0.501.

Consider A45U C49A G52C G56A, for which the yeast fitness is at most 0.5.

Consider A45U C49G A65U, for which the yeast fitness was determined as 0.599.

For C46U G48A G56A, the yeast fitness was 0.848.

Take C46U C61G A69U: the yeast fitness is 0.627.

On to G44C G51A G58C U59A, for which the yeast fitness was at most 0.5.

Turning to A45G C60A, the yeast fitness turned out to be 0.632.

Take A45C G50A A65C: the yeast fitness is 0.634.

For the variant C46A C61G A70U, the yeast fitness is 0.525.

C46A G56A: the yeast fitness amounted to 1.01.

Consider C46A G56C, for which the yeast fitness was 0.642.

As for G44U C55G, the yeast fitness was at most 0.5.

Regarding A45G C66U A69C, the yeast fitness is 0.598.

As for A45G C60A C62A, the yeast fitness stood at 0.57.

As for C46U A70U, the yeast fitness stood at 1.05.

Turning to C46U A70G, the yeast fitness is 1.05.

As for A45U G63A, the yeast fitness amounted to 0.843.

Take A45G C62U: the yeast fitness was 0.968.

For the variant A45C G51C U54C A57G, the yeast fitness was at most 0.5.

On to C46G C62U C66U, for which the yeast fitness came out at 0.746.

Regarding C46U C55A G56C A65G, the yeast fitness is at most 0.5.

With A45G C46A, the yeast fitness stood at 0.916.

In the case of A45G C46U, the yeast fitness is 0.991.

Consider G44C G68C, for which the yeast fitness amounted to 0.81.

Take G44C G68U: the yeast fitness was found to be 0.661.

With C46A C66U, the yeast fitness turned out to be 0.985.

In the case of C46A C66A, the yeast fitness turned out to be 0.688.

For A45C U54C, the yeast fitness was 0.69.

Take C46A A70C: the yeast fitness was found to be 1.02.

Regarding G44C C61G, the yeast fitness was found to be 0.586.

On to G44C C61U, for which the yeast fitness came out at 0.718.

A45C G51A: the yeast fitness came out at 0.919.

Take G44C U47C: the yeast fitness turned out to be 0.822.

With C46G A70U, the yeast fitness worked out at 0.976.

Regarding C46G A70C, the yeast fitness is 0.923.

With C46G A70G, the yeast fitness turned out to be 1.03.

Take A45U C46A C60G: the yeast fitness stood at 0.521.

For A45C U47G A57G, the yeast fitness amounted to 0.605.

On to A45C C49A A65U, for which the yeast fitness was at most 0.5.

As to A45G G63A G68A, the yeast fitness amounted to 0.536.

With C46A G52C G63A A65U, the yeast fitness was at most 0.5.

As for A45U C49G A70C, the yeast fitness worked out at 0.65.

As to A45C A57G, the yeast fitness is 0.858.

On to A45C C55G C61U, for which the yeast fitness was at most 0.5.

With C46U A57G C66A, the yeast fitness was at most 0.5.

In the case of A45U G48A C55A, the yeast fitness was found to be 0.543.

C46G C49U G67U: the yeast fitness was 0.671.

Turning to C46G A65C G67A, the yeast fitness worked out at 0.732.

On to A45G A65C, for which the yeast fitness amounted to 0.868.

Turning to A45G A65U, the yeast fitness worked out at 0.911.

Turning to C46U G56A, the yeast fitness stood at 0.978.

C46U G56C: the yeast fitness was determined as 0.698.

As to A45C U59C, the yeast fitness was 0.874.

As for C46U C49A C62U, the yeast fitness was 0.555.

C46U A57C: the yeast fitness is 0.638.

C46U A57G: the yeast fitness was 0.994.

As to A45C G50A, the yeast fitness was 0.969.

With A45G G58C G67U G68C, the yeast fitness is at most 0.5.

A45U C55U: the yeast fitness worked out at 0.743.

As for A45C A65G, the yeast fitness was 0.993.

A45C A65U: the yeast fitness is 0.833.

For C46A C60G, the yeast fitness worked out at 0.684.

As to C46G G63A, the yeast fitness was 0.798.

A45U C62A: the yeast fitness was found to be 0.655.

A45C G52A: the yeast fitness was determined as 0.731.

For A45U G56C A57G G68U, the yeast fitness was at most 0.5.

Turning to C46A G58C U59C, the yeast fitness was found to be 0.545.

C46A C49U G63C: the yeast fitness is 0.694.

For the variant G44C G50C A57G A69U, the yeast fitness was at most 0.5.

Consider A45U C62G C66G, for which the yeast fitness is at most 0.5.

With A45C C60U, the yeast fitness amounted to 0.752.

For the variant C46A C49A, the yeast fitness came out at 0.601.

Take G44C U59A: the yeast fitness is 0.581.

Regarding G44C U59C, the yeast fitness was found to be 0.791.

Take C46U G56A C61G: the yeast fitness was at most 0.5.

Regarding A45C G51C A57G, the yeast fitness is at most 0.5.

A45C G48A C55A: the yeast fitness is 0.544.

As for G44C G52A C62G A69G, the yeast fitness is at most 0.5.
